This excerpt belongs to a sample that is enriched for hits.
Insulin prom act: activators of insulin promoter-driven GFP, primary screen, imaging, TRM-6 cells, eGFP reporter, cell count | plate-scaled: unstimulated 0, stimulated control 100 | activation, % at 2 µM | AID 1296, 2008 | hit rate 0.81% among 130,000;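 active = activation at 2 µM above a set limit, confirmed on inspection of the cell images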;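 note: share of cells whose green reporter signal exceeds an intensity cutoff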
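Material: Human fetal islet-derived TRM-6 cells with tamoxifen-inducible insulin promoter–eGFP reporter | Medium: Low-glucose (5.5 mM) medium with tamoxifen | Probe or stimulus: Tamoxifen inducer, 0.75 µM, in seeding medium | Schedule: Tamoxifen pre-incubation 15 h overnight, then compound exposure 48 h at 37 °C | Detection: High-content imaging of fixed cells with Hoechst nuclear stain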
* = called active by the depositor; [ ] = dose if it differs, or a comment.

SMILES | Insulin prom act
N#Cc1c(N)nc2c(c1-c1ccncc1)CCCC2 | 0
CCn1c(CSCc2ccc(F)cc2)nnc1SCC(=O)N1CCN(c2ccccc2)CC1 | 95*
Cc1cc(C(F)(F)F)nc(SCC(=O)NC2CC3CCC2C3)n1 (stereo unspecified) | 431*
Cc1cc(NC(=O)c2ccc3c(c2)C(=O)N(C)C3=O)no1 | -7
CN(C)c1ccc(S(=O)(=O)NCC(=O)OCC(=O)Nc2cc(Cl)cc(Cl)c2)cc1[N+](=O)[O-] | -9
CCOC(=O)N1CCN(/C=C(\C#N)c2nc3ccccc3s2)CC1 | 7
O=C(CSCc1ccccc1)N/N=C/c1cc2c(cc1Br)OCO2 | 0
CCOC(=O)/C(C#N)=C\C=C1C=CN(C)C=C1 | 110*
CN(Cc1ccccc1)Cc1nc2c([nH]1)c(=O)n(C)c(=O)n2C | 105*
O=C(C/C=N\OCc1ccc([N+](=O)[O-])cc1)Nc1ccc(F)cc1F | -6
Cn1c(=O)c(C(=O)NCC2CCCO2)c(O)c2ccccc21 (stereo unspecified) | 8
O=C(CO/N=C/c1ccc2c(c1)OCO2)Nc1cccc(Br)c1 | -7
Cc1ccc(-n2cc(CNCCc3ncc(C)[nH]3)c(-c3ccc(F)cc3)n2)cc1 | 7
CCCSc1nnc(CN2CCOCC2)n1C | 419*
O=C(OCC(=O)c1c[nH]c2ccccc12)c1cc(Br)ccc1O | -3
Fc1cccc(-n2ncc(-c3nnnn3-c3ccccc3)c2C(F)(F)F)c1 | 529*
CN(C)S(=O)(=O)c1ccc(NC(=O)COC(=O)C2COc3ccccc3O2)cc1 (stereo unspecified) | -5
CCNc1nc(NCC)n2c(SC(C(=O)Nc3cc(Cl)cc(Cl)c3)c3ccccc3)nnc2n1 (stereo unspecified) | -3
CCN1C(=O)/C(=C\N2CCN(C)CC2)SC1=S | 9
CSc1nc(=O)n2cc(C)ccc2n1 | -8
CCCCC(=O)Nc1ccc(NC(=O)c2ccc([N+](=O)[O-])cc2Cl)cc1OC | -7
Cc1cc(=O)[nH]c(N/N=C/C2=C(N3CCOCC3)C(=C\c3ccc(Cl)cc3)/CC2)n1 | -3
COc1cc(OC)c(-c2cc(C(=O)O)ccc2OC)c(OC)c1 | 0
COC(=O)CSc1nc2ccccn2c(=O)c1C=O | -3
CC(=O)N1CCN(C(=S)c2ccc(N(C)C)cc2)CC1 | 7
SMILES | Insulin prom act
CCOC(=O)NC(=S)Nc1c(C)n(C)n(-c2ccccc2)c1=O | 0
COc1ccc(NC(=S)Nn2cnnc2)cc1OC | -5
O=C(NNC(=O)[C@@H]1CCCC[C@@H]1C(=O)O)Nc1ccccc1 | -9
CCc1ccc(-c2cn(C3CCCCC3)c(=S)[nH]2)cc1 | 0
CCC(C(=O)Nc1sc(C(N)=O)c(C)c1C(=O)OC)c1ccccc1 (stereo unspecified) | 107
CCOC(=O)C1=C(C)NC(=O)NC1c1ccc(-c2ccccc2F)o1 (stereo unspecified) | 0
Cc1ccc(C(=O)COC(=O)CNC(=O)c2cccs2)cc1C | -4
COc1cc2c(cc1OC)C1=C(C#N)CC/C(=N\S(=O)(=O)c3cccc(Cl)c3)N1CC2 | 87*
Cc1ccc(C(=O)N/N=C/c2ccc([N+](=O)[O-])s2)cc1 | 8
CCC1=Nc2cc(C(=O)O)ccc2Sc2ccccc21 | -2
O=C(c1ccco1)N1CCN(C(c2ccc(Cl)cc2)c2nnnn2Cc2ccccc2)CC1 (stereo unspecified) | 7
O=C(CO/N=C/c1cccc([N+](=O)[O-])c1)Nc1ccc2ccccc2c1 | 3
CC1=C(C(=O)c2ccccc2)C(c2ccc(OC(F)F)cc2)NC(=S)N1 (stereo unspecified) | 0
Cc1ccc(S(=O)(=O)Nc2cccc(C(=O)Nc3cc(C)ccn3)c2)cc1 | 7
C=CCN1C(=O)/C(=C/c2ccc(N(C)C)cc2)S/C1=N\c1nnc(CC)s1 | 163*
CC(=O)Nc1ccccc1C(=O)C(=O)Nc1ccc(C(=O)NCC2CCCO2)cc1 (stereo unspecified) | 7
O=[N+]([O-])c1ccc(/C=C/C2=NN(c3ccccc3)C(c3ccco3)C2)cc1 (stereo unspecified) | 285*[fluoresces]
CCCCCCN1C=CC(=C/C=C(\C#N)C(=O)OCC)C=C1 | 133*
CCn1c(=NC(=O)CSC(C)=O)sc2cc(F)ccc21 | 79*
COc1ccc(OC)c(C(=O)c2ccccc2)c1 | -81
O=C(NCCN1CCCCCC1)c1ccc(N2CCCC2=O)cc1 | -9
O=S(=O)(c1ccccc1)N1CC=C(c2ccccc2)CC1 | -6
Cc1c(OCc2nn[nH]n2)ccc2c3c(c(=O)oc12)CCCC3 | 108
Cc1ccc(C=C2C(=O)c3ccccc3C2=O)s1 | 322*
CC1(c2ccc([N+](=O)[O-])c(CS(=O)(=O)c3ccccc3)c2)OCCO1 | 627*
SMILES | Insulin prom act
Cc1ccc(CSCC(=O)N/N=C/c2cccc(OC3CSC3)c2)cc1 | 3
CCOc1ccccc1C(=O)n1nc(C)cc1C | 3
Cc1ccc(OCCCC(=O)NC(C)c2ccccc2)cc1 (stereo unspecified) | 0
CCOc1cc(C(=O)N(C)Cc2cc3cc(OC)ccc3[nH]c2=O)cc(OCC)c1OCC | 4
OC(CN1CCN(c2ccccn2)CC1)Cn1c2ccccc2c2ccccc21 (stereo unspecified) | -7
COc1ccccc1OCC(=O)Nc1ccc(N2CCCCC2)cc1 | -9
Cn1c2ccccc2n2c(=O)c(Cl)c(-c3ccccc3)c(C#N)c12 | -8
CCN(CC)CCn1c(=N)n(CC(O)c2ccco2)c2ccccc21 (stereo unspecified) | 508*
CCOc1ccc(N(C(=O)Cn2nnc3ccccc32)C(C(=O)NC(C)(C)CC)c2cccn2C)cc1 (stereo unspecified) | 462*
CCOc1ccccc1C1NC(=O)NC(C)=C1C(=O)OC1CCCC1C (stereo unspecified) | 5
Nc1nc(SCC(=O)Nc2ccc(Br)cc2F)n[nH]1 | -75
CSCCC(NS(=O)(=O)c1ccc(Br)cc1)C(=O)OCC(=O)NC1CC1 (stereo unspecified) | -83
S=C(NCc1ccncc1)NC1CCCCC1 | 6
COc1ccc(Nc2nc(-c3cccs3)cs2)c(OC)c1 | 592*
CC1CCc2cc(F)ccc2N1C(=O)CCl (stereo unspecified) | 7
O=C(NCCc1nc2ccccc2[nH]1)/C(=C/c1ccco1)NC(=O)c1ccc(Br)o1 | 9
COc1ccccc1N1CCN(C(CNC(=O)c2ccc3c(c2)OCO3)c2cccnc2)CC1 (stereo unspecified) | 0
CCc1ccc2c(c1)/C(=N/OC)C(=O)N2 | -8
CC(C)N(C)C(=O)C(=O)c1cccn1-c1cccc(Cl)c1C#N | 127
CCOC(=O)N1CCN(Cc2c(F)cccc2F)CC1 | 0
Cc1nnc(SCC2CCCO2)n1-c1ccccc1 (stereo unspecified) | 8
CC(=O)Oc1ccc(N2C(=O)C3C4C=CC(C5CC45)C3C2=O)cc1[N+](=O)[O-] (stereo unspecified) | -6
Cc1c(Cl)cccc1NC(=S)N1CCN(Cc2ccc3c(c2)OCO3)CC1 | 9
COc1cccc(C(C)N(C)Cc2nc(-c3ccoc3)oc2C)c1 (stereo unspecified) | 121
Cc1ccc(/C=C/C(=O)Nc2ccccc2C(N)=O)cc1 | 3
CCCc1cc(-n2cnc3ccccc32)n2c(nc3ccccc32)c1C#N | 76*
CS(=O)(=O)Nc1ccc(C(=O)Nc2cccc([N+](=O)[O-])c2)cc1 | 6
COc1ccc2occ(NC(C)=O)c2c1 | -4
